The values that follow come from ChEMBL document CHEMBL4152271, “Polypharmacological profile of 1,2-dihydro-2-oxo-pyridine-3-carboxamides in the endocannabinoid system” (Eur J Med Chem, 2018).

Molecules are shown by their SMILES. Activity calls are given as the source filed them. The calls are words filed in the database; no cut-off is given here.

Test [1] concerns the target T1, Fatty-acid amide hydrolase 1 (Homo sapiens, UniProt O00519).
T1 sequence (O00519 whole entry): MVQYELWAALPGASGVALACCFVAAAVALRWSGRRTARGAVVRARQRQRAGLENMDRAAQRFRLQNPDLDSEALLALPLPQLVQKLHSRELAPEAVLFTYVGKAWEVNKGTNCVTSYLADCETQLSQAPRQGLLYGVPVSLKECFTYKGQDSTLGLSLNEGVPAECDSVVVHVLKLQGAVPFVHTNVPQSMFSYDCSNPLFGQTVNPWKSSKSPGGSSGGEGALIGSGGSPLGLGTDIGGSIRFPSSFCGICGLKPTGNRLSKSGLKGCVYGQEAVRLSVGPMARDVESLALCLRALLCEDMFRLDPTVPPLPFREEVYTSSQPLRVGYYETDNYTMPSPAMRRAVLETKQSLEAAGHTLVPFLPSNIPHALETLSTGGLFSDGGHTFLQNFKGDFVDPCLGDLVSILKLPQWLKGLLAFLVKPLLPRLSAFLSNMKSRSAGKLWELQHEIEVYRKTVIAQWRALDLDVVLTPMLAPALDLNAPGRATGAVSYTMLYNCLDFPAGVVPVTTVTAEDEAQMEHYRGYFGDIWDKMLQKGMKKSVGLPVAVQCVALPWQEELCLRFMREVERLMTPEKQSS
The test can be described thus: Inhibition of FAAH in human U937 cells using AEA containing [ethanolamine-1-3H]AEA as substrate preincubated for 30 mins followed by substrate addition and measured after 15 mins by liquid scintillation spectroscopic method. Format: cell-based. Summed up:
(§1)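 U937 cell homogenate (100 µg) in 10 mM Tris-HCl, 1 mM EDTA, pH 8, 0.1% fatty acid-free BSA. Compound at 10 µM screening concentration, 30 min at 37 °C. FAAH: 100 nM AEA with 1 nM [³H]AEA tracer. MAGL: 1 µM 2-OG with 1 nM tritiated tracer. Both 15 min at 37 °C, stopped with CHCl₃:MeOH (1:1), aqueous phase counted.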

The next test is filed under the species Homo sapiens. As to the kind of experiment: Selectivity ratio of Ki for human CB1 receptor to Ki for human CB2 receptor. Summed up:
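Membranes expressing hCB1 or hCB2 (stably transfected CHO) in 50 mM Tris-HCl, 2.5 mM EDTA, 5 mM MgCl₂, 0.5% fatty acid-free BSA, pH 7.4. Incubated with compound and 0.5 nM [³H]CP55,940 for 90 min at 30 °C. Nonspecific binding with 10 µM […]. GF/B filtration, radioactivity counted, Ki derived. Mean ± SD, at least 3 experiments in triplicate.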

The target in test [2] is T2, Monoacylglycerol lipase ABHD6 (Homo sapiens, UniProt Q9BV23).
T2 sequence (Q9BV23 whole entry): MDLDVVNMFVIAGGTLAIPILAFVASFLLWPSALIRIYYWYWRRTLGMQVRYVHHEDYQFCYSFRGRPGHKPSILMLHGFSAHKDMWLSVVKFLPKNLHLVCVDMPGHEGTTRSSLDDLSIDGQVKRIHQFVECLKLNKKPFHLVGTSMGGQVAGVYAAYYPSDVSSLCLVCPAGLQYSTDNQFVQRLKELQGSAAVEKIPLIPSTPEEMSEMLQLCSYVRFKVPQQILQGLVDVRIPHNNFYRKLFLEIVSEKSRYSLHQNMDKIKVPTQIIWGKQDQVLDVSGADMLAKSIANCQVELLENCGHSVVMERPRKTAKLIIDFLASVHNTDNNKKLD
As to the kind of experiment: Inhibition of human ABHD6 expressed in HEK293 cells using 2-OG as substrate preincubated for 30 mins followed by substrate addition and measured after 5 mins by liquid scintillation spectroscopic method. Format: cell-based. In short, it runs like this: (§2)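 Homogenate (40 µg) of HEK293 cells stably transfected with hABHD6 or hABHD12, compound preincubated 30 min at 37 °C in […], 0.1% BSA, pH 7.6. DMSO vehicle; WWL70 10 µM or THL 20 µM as positive controls. 10 µM 2-OG added for 5 min at 37 °C, stopped with CHCl₃:MeOH. Aqueous phase counted; no-enzyme blanks and non-transfected HEK293 hydrolysis subtracted.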

The target of test [3] is T3, Cannabinoid receptor 2 (Homo sapiens, UniProt P34972). As to the kind of experiment: Agonist activity at human CB2 receptor expressed in CHO cell membranes after 90 mins by [35S]GTPgammaS binding assay relative to control. In kind it is functional. Summed up:
(§3)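 Membranes (5 µg) of hCB2-expressing cells in 50 mM Tris-HCl, 3 mM MgCl₂, 0.2 mM EDTA, 100 mM NaCl, 0.5% fatty acid-free BSA, pH 7.4, with 10 µM GDP and 0.1 nM [³⁵S]GTPγS. Kept on ice, started by vehicle or compound, 90 min at 30 °C. Nonspecific binding with 10 µM GTPγS. Filtered on GF/B, radioactivity counted. At least three experiments in triplicate, mean ± SD.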
For orientation: GTPγS is a poorly hydrolysed GTP analogue; its binding reports G protein activation.

For test [4], the target named is T3, Cannabinoid receptor 2. The test can be described thus: Displacement of [3H]-CP55940 from human CB2 receptor expressed in CHO cell membranes after 90 mins. In short, it runs like this: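 Membranes expressing hCB1 or hCB2 (stably transfected CHO) in 50 mM Tris-HCl, 2.5 mM EDTA, 5 mM MgCl₂, 0.5% fatty acid-free BSA, pH 7.4. Nonspecific binding with 10 µM […]. GF/B filtration, radioactivity counted, Ki derived. Mean ± SD, at least 3 experiments in triplicate.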
In general terms: Displacement assays read how much labelled ligand stays bound in the presence of the test substance.

The target in test [5] is T4, Cannabinoid receptor 1 (Homo sapiens, UniProt P21554). As to the kind of experiment: Displacement of [3H]-CP55940 from human CB1 receptor expressed in CHO cell membranes after 90 mins.
The target in test [6] is T5, Lysophosphatidylserine lipase ABHD12 (Homo sapiens, UniProt Q8N2K0).
T5 sequence (Q8N2K0 whole entry): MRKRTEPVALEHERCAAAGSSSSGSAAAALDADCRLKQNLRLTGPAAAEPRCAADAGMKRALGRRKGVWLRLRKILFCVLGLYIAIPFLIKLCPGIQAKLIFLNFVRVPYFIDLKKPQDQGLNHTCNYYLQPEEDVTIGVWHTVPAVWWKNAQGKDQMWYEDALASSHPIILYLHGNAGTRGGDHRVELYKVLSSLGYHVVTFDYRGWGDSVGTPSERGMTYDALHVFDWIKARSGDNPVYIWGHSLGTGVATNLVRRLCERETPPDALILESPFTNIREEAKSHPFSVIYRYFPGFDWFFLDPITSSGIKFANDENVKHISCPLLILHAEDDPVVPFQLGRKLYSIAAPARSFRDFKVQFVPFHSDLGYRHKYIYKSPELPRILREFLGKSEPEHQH
As to the kind of experiment: Inhibition of human ABHD12 expressed in HEK293 cells using 2-OG as substrate preincubated for 30 mins followed by substrate addition and measured after 5 mins by liquid scintillation spectroscopic method. Format: cell-based. In short, it runs like this:
as §2

The next test concerns U-251. As to the kind of experiment: Cytotoxicity against human U251MG cells assessed as decrease in cell viability at 0.6 to 40 uM after 48 hrs by MTT assay. Format: functional, cell-based. Summed up: (§4)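 U251MG (EMEM, 10% FBS) or U937 (RPMI 1640, 10% FBS) cells plated at 4x10³/well for 24h, then exposed to compounds (0–40 µM) for 48 h at 37°C. MTT reduction, formazan read at 595 nm. Viability as % of untreated control. Five independent experiments in triplicate, mean ± SD, ANOVA with Bonferroni.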
Background: Formazan colour is commonly taken as a measure of viable cells.

Another test addresses T6, Monoglyceride lipase (Homo sapiens, UniProt Q99685).
T6 sequence (Q99685 whole entry): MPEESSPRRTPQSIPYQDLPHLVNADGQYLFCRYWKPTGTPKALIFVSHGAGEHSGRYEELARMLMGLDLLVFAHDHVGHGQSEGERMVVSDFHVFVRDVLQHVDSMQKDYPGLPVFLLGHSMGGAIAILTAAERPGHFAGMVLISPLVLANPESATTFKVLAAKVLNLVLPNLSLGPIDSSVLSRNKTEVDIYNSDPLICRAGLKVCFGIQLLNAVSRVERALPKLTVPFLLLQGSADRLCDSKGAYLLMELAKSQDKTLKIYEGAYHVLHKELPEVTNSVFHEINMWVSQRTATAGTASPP
The test can be described thus: Inhibition of MAGL in human U937 cells using 2-OG containing […] as substrate preincubated for 30 mins followed by substrate addition and measured after 15 mins by liquid scintillation spectroscopic method. Format: cell-based. In short, it runs like this:
as §1

The subject of test [7] is U-937. The test can be described thus: Inhibition of [ethanolamine-1-3H]AEA/unlabeled AEA uptake in human U937 cells preincubated for 15 mins followed by [ethanolamine-1-3H]AEA/unlabeled AEA addition and measured after 15 mins by scintillation counting method. In kind it is functional, cell-based. Summed up: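 Intact U937 cells (0.5x10⁶ per sample) in RPMI, preincubated with compound for 15 min at 37 °C. Then 1 nM [ethanolamine-1-³H]AEA plus unlabeled AEA (final 100 nM) added for 15 min. Stopped by rapid filtration and ice-cold PBS/1% BSA washes, radioactivity counted. At least three experiments in triplicate, mean ± SD.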

For test [8], the system named is U-937. As to the kind of experiment: Cytotoxicity against human U937 cells assessed as decrease in cell viability at 0.6 to 40 uM after 48 hrs by MTT assay. Format: functional, cell-based. Summed up:
as §4

Test [9] addresses T4, Cannabinoid receptor 1. The test can be described thus: Agonist activity at human CB1 receptor expressed in CHO cell membranes after 90 mins by [35S]GTPgammaS binding assay. In kind it is functional, cell-based.
In test [10] the target is T3, Cannabinoid receptor 2. As to the kind of experiment: Agonist activity at human CB2 receptor expressed in CHO cell membranes after 90 mins by [35S]GTPgammaS binding assay. Format: functional. Summed up: as §3

T3 sequence (P34972 whole entry): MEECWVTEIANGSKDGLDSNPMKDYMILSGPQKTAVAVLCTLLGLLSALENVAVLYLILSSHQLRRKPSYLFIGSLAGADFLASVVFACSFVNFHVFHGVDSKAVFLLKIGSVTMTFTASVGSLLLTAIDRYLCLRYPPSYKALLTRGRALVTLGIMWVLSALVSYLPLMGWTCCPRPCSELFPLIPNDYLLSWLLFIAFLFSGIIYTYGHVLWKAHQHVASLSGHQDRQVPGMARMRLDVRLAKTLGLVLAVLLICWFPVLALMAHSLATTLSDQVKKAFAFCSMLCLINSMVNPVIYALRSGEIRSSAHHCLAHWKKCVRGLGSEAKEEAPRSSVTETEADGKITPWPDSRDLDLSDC
T4 sequence (P21554 whole entry): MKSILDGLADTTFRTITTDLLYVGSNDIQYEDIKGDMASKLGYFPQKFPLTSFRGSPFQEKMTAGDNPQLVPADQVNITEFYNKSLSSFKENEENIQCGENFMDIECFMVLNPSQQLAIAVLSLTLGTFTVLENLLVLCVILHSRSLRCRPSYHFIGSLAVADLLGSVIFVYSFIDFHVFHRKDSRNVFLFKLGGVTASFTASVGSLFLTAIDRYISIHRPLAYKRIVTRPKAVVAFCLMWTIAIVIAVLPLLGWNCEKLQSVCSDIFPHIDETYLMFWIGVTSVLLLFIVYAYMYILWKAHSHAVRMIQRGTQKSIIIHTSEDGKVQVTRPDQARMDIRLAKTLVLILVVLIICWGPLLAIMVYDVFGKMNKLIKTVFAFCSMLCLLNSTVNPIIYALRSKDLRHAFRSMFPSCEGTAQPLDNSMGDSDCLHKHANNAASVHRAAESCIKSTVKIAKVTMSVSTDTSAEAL

The IC50 is the point on the concentration scale where inhibition reaches its midpoint. Broadly, the Emax is the size of the effect at its maximum, as opposed to the concentration needed. Usually Ki stands for a measure of affinity in units of concentration, obtained from inhibition or displacement. A high value points to weaker binding. For orientation: EC50 means the midpoint of the concentration-response curve. Regarding `Cc1ccn(Cc2ccc(F)cc2)c(=O)c1C(=O)NC1CCCCCC1`, the concentration for half-maximal inhibition (IC50) was 8800 nM in test [1]; > 10000 nM in test [2]; > 10000 nM in test [6]; > 10000 nM against Monoglyceride lipase; 1800 nM with U-937 [7]. Further, in the test listed under Homo sapiens, the Ratio Ki lay within 2 to 54. The same compound showed an Emax at Cannabinoid receptor 2 [3] of 128%. For the same compound, the results for the Ki on Cannabinoid receptor 2 [4] and on Cannabinoid receptor 1 [5] were 5.9 nM and 11.7 nM, respectively. Besides, the outcome with U-251 was inactive. Moreover, the outcome in the test on U-937 [8] was Active. Further, the concentration giving a half-maximal response (EC50) at Cannabinoid receptor 1 [9] was found to be 69 nM; at Cannabinoid receptor 2 [10], 1.9 nM.
